Source: ChEMBL document CHEMBL1151751, “Bisphosphonate inhibition of a Plasmodium farnesyl diphosphate synthase and a general method for predicting cell-based activity from enzyme data” (J Med Chem, 2008)

Assays:
[1] = Inhibition of Plasmodium vivax FPPS expressed in Escherichia coli BL21 by spectrophotometric assay
Outline: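 Recombinant enzyme from lysed cells (lysozyme, nuclease, protease inhibitors), purified on Ni-NTA resin. The GPP + IPP condensation was followed at room temperature by a continuous spectrophotometric phosphate-release assay in 25 mM Hepes, 2.5 mM MgCl₂, pH 7.4. Inhibitors were preincubated with enzyme for 30 min at room temperature. IC50 was obtained by fitting the dose–response curve.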

Plasmodium falciparum = test: Growth inhibition of Plasmodium falciparum; assay type: functional, organism-based
Plasmodium berghei = test: Antiparasitic activity against Plasmodium berghei ANKA infected BALB/c mice (Mus musculus) as reduced parasitaemia; assay type: functional; design: scale not given: the % may be the effect or the level left

SMILES	IC50 [1]	pIC50 [1]	IC50 (Plasmodium falciparum; read-out: IC50)	IC50 (Plasmodium falciparum; read-out: pIC50 (converted))	Activity (Plasmodium berghei)
O=P(O)(O)C(Nc1nccs1)P(=O)(O)O	0.71 µM	6.1	120 µM	126 µM	–
Cc1cccc(CC(O)(P(=O)(O)O)P(=O)(O)O)c1	2.3 µM	5.6	23 µM	25.1 µM	–
O=P(O)(O)C(O)(Cc1cccc(Cl)c1)P(=O)(O)O	0.63 µM	6.2	4.3 µM	3.98 µM	–
O=P(O)(O)C(O)(Cc1cccc(C(F)(F)F)c1)P(=O)(O)O	0.68 µM	6.2	3.8 µM	3.98 µM	–
O=P(O)(O)C(O)(Cc1cccc(F)c1)P(=O)(O)O	0.63 µM	6.2	6.4 µM	6.31 µM	–
Cc1ccc(C)c(COc2ccc(C)nc2NC(P(=O)(O)O)P(=O)(O)O)c1	98 µM	4	200 µM	200 µM	–
O=P(O)(O)C(CNc1ccccn1)P(=O)(O)O	0.82 µM	6.1	28 µM	25.1 µM	–
CN(CCc1ccccc1)CCC(O)(P(=O)(O)O)P(=O)(O)O	0.4 µM	6.4	–	31.6 µM	–
O=P(O)(O)C(O)(Cc1cccc(Br)c1)P(=O)(O)O	0.88 µM	6.1	22 µM	20 µM	–
CN(Cc1ccccc1)C(P(=O)(O)O)P(=O)(O)O	0.87 µM	6.1	180 µM	200 µM	–
O=P(O)(O)C(O)(Cc1ccccn1)P(=O)(O)O	0.9 µM	6	220 µM	200 µM	–
CCCC(O)(P(=O)(O)O)P(=O)(O)O	0.78 µM	6.1	–	126 µM	–
CCCCCCCCCC(O)(P(=O)(O)O)P(=O)(O)O	0.71 µM	6.1	–	–	80%
CN(CCCc1ccccc1)CCC(O)(P(=O)(O)O)P(=O)(O)O	0.45 µM	6.3	–	25.1 µM	–
O=P(O)(O)C(Nc1ccc(Cl)cn1)P(=O)(O)O	–	–	–	10 µM	–
CCCCCCC(O)(P(=O)(O)O)P(=O)(O)O	0.63 µM	6.2	1.4 µM	1.26 µM	–
O=P(O)(O)C(O)(CSc1ccncc1)P(=O)(O)O	1.2 µM	5.9	–	–	–
CCCCCCCCCCCCCC(O)(P(=O)(O)O)P(=O)(O)O	4.1 µM	5.4	–	2 µM	–
CN(CCCCc1ccccc1)CCC(O)(P(=O)(O)O)P(=O)(O)O	–	–	–	3.16 µM	–
O=P(O)(O)C(O)(Cc1ccccc1)P(=O)(O)O	–	–	11 µM	10 µM	–
O=P([O-])(O)C(O)(CC1=[n+]2ccccc2=NC1)P(=O)(O)O (stereo not given)	–	–	90 µM	100 µM	–
CCCCCCCCCNC(P(=O)(O)O)P(=O)(O)O [(NONYLAMINO)METHYLENEDIPHOSPHONIC ACID]	5.2 µM	5.3	–	100 µM	80%
CCCCCCCCNC(P(=O)(O)O)P(=O)(O)O [(OCTYLAMINO)METHYLENEDIPHOSPHONIC ACID]	0.49 µM	6.3	12 µM	12.6 µM	–
CCCCCN(C)CCC(O)(P(=O)(O)O)P(=O)(O)O [IBANDRONIC ACID]	0.92 µM	6	74 µM	79.4 µM	–
O=P(O)(O)C(O)(Cn1ccnc1)P(=O)(O)O [ZOLEDRONIC ACID]	–	–	–	158 µM	–
